Screens as filed in PubChem.
A selection: hits, their analogues and other compounds. The true share with any hit is near 3.9%.
XBP1 UPR activ: activators of adaptive arm of unfolded protein response (XBP1) | CHO-XBP1 luciferase reporter, IRE1-XBP1 UPR activation, luminescence; percent of tunicamycin response, DMSO as zero | activation, % at 20 µM | 330,000 compounds, 0.33% hits;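 active means versus positive control, 20 µM dose yields 30% or more activation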
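Material: IRE1-XBP1 luciferase reporter CHO line / Quantity: one thousand reporter cells per well / Buffer or medium: F12 with 10% serum / Compound: 20 µM single concentration, DMSO 1% / Times: 6 h treatment, 37 °C / Detection: Steady-Glo luciferase glow luminescence, 10 min after reagent addition / Benchmarks: tunicamycin high, DMSO low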
CHOP inhibitor: blocks CHOP induction under ER stress. CHO-K1 CHOP-promoter luciferase, tunicamycin-induced, 15-18 h. inhibition, % at 10 µM. 220,000 compounds, 3.8% hits;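 active means compounds that reduced the stress-induced luciferase reporter signal by more than about 70% of percent inhibition, limit read from the data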
Gli-Sufu antag: Gli-Sufu pathway antagonism; Sufu-KO-LIGHT fibroblasts, Gli luciferase reporter luminescence; inhibition, % at 5 µM; 340,000 compounds, 0.74% hits; AID 588413;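 active means inhibition above about 55%, limit read from the data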
Jurkat NFkB inh: inhibitors of the PMA/ionomycin-induced NF-kB reporter in Jurkat cells. inhibition, % at 4 µM. PMA/ionomycin-induced NF-kB luciferase reporter, luminescence. 330,000 compounds, 0.53% hits; in the data active means inhibition above about 50%
697 NFkB inh: lowers PMA/ionomycin-induced NF-kB signal in 697 B cells; 330,000 compounds, 0.33% hits; inhibition, % at 4 µM; AID 435022; 697 B-cell NF-kB luciferase reporter, 16 h; in the data active means inhibition above about 35%
UPR CHOP act: apoptotic UPR (CHOP) activation; CHO-CHOP luciferase reporter, luminescence; percent of tunicamycin response over DMSO baseline; activation, % at 10 µM; 330,000 compounds, 0.34% hits;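 active means at 10 µM dose, activation of 40% or more, normalized to positive control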
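assay system = CHO CHOP reporter cells | amount = 500 CHO-CHOP cells per well | buffer or medium = F12 with 10% FBS | incubation = 16-18 h cell attachment, then 6 h compound exposure, 37 °C | detection = luminescence read with Steady-Glo | read-out = percent activation relative to tunicamycin control | controls = tunicamycin high control, DMSO low control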
697 NFkB conf: inhibitors of the PMA/ionomycin-induced NF-kB reporter in 697 B cells, retest; shares compounds with 697 NFkB inh; 697 B-cell NF-kB luciferase, 16 h; inhibition, % at 4 µM; 2,000 compounds, 35% hits; AID 449746; in the data active means inhibition mostly above about 28%, no sharp cut-off; inactive means mostly below about 22%
Of the large screens only hits and unclear results are named; the others gave an inactive call (follow-up assays come after a bar, where shown).

CC(C)N(c1ccccc1)c1ccc(NC(=O)CCl)cc1	697 NFkB inh 35.5 | 697 NFkB conf inactive
COc1cccc(-n2c(SCC(=O)Nc3cc(C)on3)nc3ccccc3c2=O)c1	none
O=C(c1cc2nc(-c3ccccc3)cc(-c3ccccc3)n2n1)N1CCN(C(=O)c2ccco2)CC1	697 NFkB inh 41.6 | 697 NFkB conf 36.5
Cc1oc2cc(O)ccc2c(=O)c1-c1cnn(-c2ccccc2)c1	none
CCC(=O)NC(c1ccc(C)cc1)c1cc([N+](=O)[O-])c2cccnc2c1O (stereo not drawn)	none (no result: XBP1 UPR activ, Jurkat NFkB inh, 697 NFkB inh, UPR CHOP act)
CN(C)C(=O)CCc1nc(-c2ccc(C(C)(C)C)cc2)no1	697 NFkB inh 81.4 | 697 NFkB conf 77.2
Cc1cc(C)cc(OCc2nnc(SCC(=O)c3ccccc3)o2)c1	697 NFkB inh 46.3 | 697 NFkB conf 44.8
COc1cccc(/C=C/C(=O)N(C)CC(=O)Nc2ccc(Cl)c(C(F)(F)F)c2)c1	none (no result: CHOP inhibitor)
COc1ccc(Cl)cc1NC(=O)COC(=O)C1CCCCC1	none (no result: CHOP inhibitor)
CCCc1nnc(NC(=O)c2nc(S(=O)(=O)Cc3ccc(C)cc3)ncc2Cl)s1	none (no result: CHOP inhibitor)
COc1ccc(NC(=S)NC(=O)/C=C/c2ccco2)cc1	none
CCCN1C(=O)/C(=C/c2c(N3CCNC(=O)C3CC(=O)OCC)nc3c(C)cccn3c2=O)SC1=S (stereo not drawn)	697 NFkB inh 36.7 | 697 NFkB conf 36.3
COc1ccc(-c2noc(CCCC(=O)Nc3ccc(C(N)=O)cc3)n2)cc1	CHOP inhibitor 82.2, 697 NFkB inh 78.0 | 697 NFkB conf 44.7
CC(=O)c1cccc(NC(=O)c2cc(S(=O)(=O)N3CCOCC3)cs2)c1	none (no result: CHOP inhibitor)
O=C(COC(=O)c1ccc(O)cc1O)Nc1cc(-c2ccccc2)nn1-c1ccccc1	none (no result: CHOP inhibitor)
Cc1ccc(C(=O)CSc2nnc(COc3cc(C)cc(C)c3)o2)cc1	697 NFkB inh 36.2 | 697 NFkB conf 55.3
CN1/C(=C\C(=O)COC(=O)CNC(=O)c2ccccc2F)C(C)(C)c2ccccc21	none
CC(=NNC(=O)c1cccc(S(=O)(=O)N2CCOCC2)c1)c1ccc(Cl)cc1	none (no result: CHOP inhibitor)
COC(=O)c1ccc(/C=C/c2nc3ccccc3c(=O)[nH]2)cc1	none (no result: CHOP inhibitor)
CCCCCC/C=C/c1ccc(OC)c([C@H]2[C@H]3C=CC[C@@H](C)[C@@H]3C(=O)N2Cc2ccccc2)c1	697 NFkB inh 68 | 697 NFkB conf 28
O=C(c1ccccc1)c1cc([N+](=O)[O-])ccc1N1CCCC1	none
COc1ccccc1C(=O)Nc1ccc(C(=O)N2CCCCC2)cc1	none (no result: CHOP inhibitor)
O=[N+]([O-])c1ccc(Cl)cc1NCc1cccnc1	none (no result: CHOP inhibitor)
COc1ccc(CNC(=O)COC(=O)c2c(NC(C)=O)sc(C)c2C)cc1	none (no result: CHOP inhibitor)
CNC(=O)C1=C(C)Nc2nc3ccccc3n2C1c1ccc(F)cc1 (stereo not drawn)	none
CCOC(=O)C1CCCN(C(=O)Cn2ncc3c([nH]c4ccc(C)cc43)c2=O)C1 (stereo not drawn)	none (no result: CHOP inhibitor)
COc1cc(OC)cc(C(=O)NCc2ccc(-n3cccc3)cc2)c1	none
CNC(=O)CCc1nc(-c2ccc(C(C)(C)C)cc2)no1	CHOP inhibitor 93.5, 697 NFkB inh 84.3 | 697 NFkB conf 72.2
CCOC(=O)c1c(NC(=O)/C=C\C(=O)O)sc(C)c1-c1ccccc1	none
O=C(NCCSc1ncc(-c2ccc(F)cc2)[nH]1)c1ccc2c(c1)OCO2	none (no result: CHOP inhibitor)
Nc1nonc1-n1nnc(C(=O)N/N=C/c2ccc(Br)cc2)c1CN1CCOCC1	none (no result: CHOP inhibitor)
Cc1ccccc1NCC(=O)N/N=C/c1ccc([N+](=O)[O-])cc1	none
COc1ccc(-c2ccc(OC)c([C@H]3[C@H]4C=CC[C@@H](C)[C@@H]4C(=O)N3Cc3ccccc3)c2)cc1	697 NFkB inh 54 | 697 NFkB conf 39
NNC(=O)c1n[nH]c2c1CC(C1CCCCC1)CC2 (stereo not drawn)	none (no result: CHOP inhibitor)
COc1cc(O)ccc1/C=N/NC(=O)c1ccc([N+](=O)[O-])cc1	none
O=C1NC[C@H](c2ccccc2)OC(=O)[C@@H](Cc2ccc(F)cc2)C/C=C\C[C@H]1CC(=O)N(CCO)Cc1ccccc1	697 NFkB inh 39.8 (no result: CHOP inhibitor) | 697 NFkB conf 24.2
